The Km is the concentration of substrate that gives half-maximal velocity. What is called kcat is the maximal rate divided by the concentration of active sites.

The values below come from ChEMBL document CHEMBL1142378, “Characterization and crystal structure of Escherichia coli KDPGal aldolase” (Bioorg Med Chem, 2008).

Changes are numbered by the printed parent chain. Numbers in names are those of the source.

Data set [1] deals with T1, 2-dehydro-3-deoxy-6-phosphogalactonate aldolase (Escherichia coli (strain K12)), Q6BF16 [V154A].
T1 sequence (whole entry): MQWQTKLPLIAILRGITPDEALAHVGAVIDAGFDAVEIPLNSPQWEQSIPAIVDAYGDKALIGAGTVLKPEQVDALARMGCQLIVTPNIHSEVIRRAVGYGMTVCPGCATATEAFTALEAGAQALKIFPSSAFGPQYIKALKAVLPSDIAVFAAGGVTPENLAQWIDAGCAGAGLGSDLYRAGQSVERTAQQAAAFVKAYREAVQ
Nature of the data set: Ratio of kcat to Km for Escherichia coli KDPGal aldolase V154A mutant. In a few lines: (§1)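 V154A or V154T KDPGal aldolase was made by Quikchange and expressed in DF71 (eda–) cells, with 1 mM IPTG induction at 25 °C for 16 h. It was nickel-affinity purified. Retro-aldol cleavage of KDPGal (0.2×–5× KM) was coupled to L-lactate dehydrogenase (105 U) in 20 mM HEPES pH 7.0 with 0.42 mM NADH. Aldolase was added last, and A340 loss was read over 5 min. Kinetic constants came from Michaelis–Menten fits of initial rates.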

The test system of data set [2] is Escherichia coli. Nature of the data set: Ratio of kcat to Km for Escherichia coli KDPGal aldolase. A digest of the protocol: (§2)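 The enzyme started a coupled L-lactate dehydrogenase assay in 20 mM HEPES pH 7.0 with 0.42 mM NADH, KDPGal at 0.2×–5× KM and 105 U LDH. The A340 decrease was followed for 5 min. Initial slopes were fitted to Michaelis–Menten.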
Data set [3] concerns T2, 2-dehydro-3-deoxy-6-phosphogalactonate aldolase (Escherichia coli (strain K12)), Q6BF16 [V154T].
T2 sequence (whole entry): T1 sequence (whole entry) with A154T
The data set can be described thus: Ratio of kcat to Km for Escherichia coli KDPGal aldolase V154T mutant. A digest of the protocol: as §1

In data set [4] the test system is T3, KHG/KDPG aldolase (Escherichia coli (strain K12)), P0A955 [T161A].
T3 sequence (whole entry): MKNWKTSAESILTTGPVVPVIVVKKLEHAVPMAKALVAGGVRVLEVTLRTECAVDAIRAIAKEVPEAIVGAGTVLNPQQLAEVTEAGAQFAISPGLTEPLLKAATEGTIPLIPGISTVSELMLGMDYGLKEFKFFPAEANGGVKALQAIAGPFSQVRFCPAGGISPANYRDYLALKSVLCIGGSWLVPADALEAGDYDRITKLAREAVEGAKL
Nature of the data set: Ratio of kcat to Km of Escherichia coli KDPG aldolase T161A mutant. In a few lines:
(§3)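 KDPG aldolase T161A or T161V mutants were expressed from the pET plasmid in DF71 (eda–) cells, induced with 1 mM IPTG at 25 °C for 16 h, and purified on nickel resin. Assays used 20 mM HEPES pH 7.0, 0.42 mM NADH, KDPG at 0.2×–5× KM and 105 U rabbit-muscle L-lactate dehydrogenase, started with enzyme. A340 was monitored for 5 min, and initial velocities were fitted to Michaelis–Menten.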

The subject of data set [5] is Escherichia coli. The data set can be described thus: Activity of Escherichia coli KDPG aldolase. A digest of the protocol: (§4)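 Wild-type KDPG aldolase activity toward KDPG (0.2×–5× KM) was read through a coupled L-lactate dehydrogenase system: 20 mM HEPES pH 7.0, 0.42 mM NADH, 105 U LDH. Aldolase was added to start the reaction, NADH loss was followed at 340 nm for 5 min, and Michaelis–Menten fits gave the parameters.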

The test system of data set [6] is T4, KHG/KDPG aldolase (Escherichia coli (strain K12)), P0A955 [T161V].
T4 sequence (whole entry): T3 sequence (whole entry) with A161V
The data set can be described thus: Ratio of kcat to Km of Escherichia coli KDPG aldolase T161V mutant. In a few lines: as §3

Data set [7] has as its system Escherichia coli. Nature of the data set: Activity of Escherichia coli KDPGal aldolase. In a few lines: as §2
The test system of data set [8] is Escherichia coli. Nature of the data set: Ratio of kcat to Km of Escherichia coli KDPG aldolase. A digest of the protocol:
as §4

Substrate in data set [9]: O=C(O)C(=O)C[C@H](O)[C@H](O)COP(=O)(O)O
The data set can be described thus: (§5) Activity of Escherichia coli KDPGal aldolase V154T mutant. In a few lines: as §1

Substrate in data set [10]: O=C(O)C(=O)C[C@H](O)[C@@H](O)COP(=O)(O)O
Described as §5. In a few lines:
as §1

Substrate in data set [11]: O=C(O)C(=O)C[C@H](O)[C@H](O)COP(=O)(O)O
The data set can be described thus: (§6) Activity of Escherichia coli KDPGal aldolase V154A mutant. A digest of the protocol:
as §1

Substrate in data set [12]: O=C(O)C(=O)C[C@H](O)[C@@H](O)COP(=O)(O)O
The data set is described as §6. A digest of the protocol: as §1

As for `O=C(O)C(=O)C[C@H](O)[C@H](O)COP(=O)(O)O`, the Ratio was 0.02 mM⁻¹ s⁻¹ in data set [1]; 1.1 mM⁻¹ s⁻¹ with Escherichia coli [2]; 0.1 mM⁻¹ s⁻¹ in [3]; 58 mM⁻¹ s⁻¹ in data set [4]; 0.07 mM⁻¹ s⁻¹ in data set [6]; 800 mM⁻¹ s⁻¹ with Escherichia coli [8]. Besides, the Km in the data set with Escherichia coli [5] came to 0.1 mM; with Escherichia coli [7] it was 1300 µM. The figures for the kcat with Escherichia coli [5] and in the data set with Escherichia coli [7] were 80 s⁻¹ and 1.4 s⁻¹, respectively.
Regarding `O=C(O)C(=O)C[C@H](O)[C@@H](O)COP(=O)(O)O`, the Ratio in [1] was determined as 1.3 mM⁻¹ s⁻¹; in the data set on Escherichia coli [2], 19 mM⁻¹ s⁻¹; in [3], 0.7 mM⁻¹ s⁻¹; in data set [4] it was 5 mM⁻¹ s⁻¹; in data set [6] it was 0.1 mM⁻¹ s⁻¹; with Escherichia coli [8], 2.8 mM⁻¹ s⁻¹. The Km in the data set on Escherichia coli [5] turned out to be 0.6 mM; in the data set on Escherichia coli [7], 200 µM. The kcat with Escherichia coli [5] turned out to be 1.7 s⁻¹; in the data set with Escherichia coli [7] it was 3.8 s⁻¹.

B1: 2-dehydro-3-deoxy-6-phosphogalactonate aldolase (Escherichia coli (strain K12)), Q6BF16 V154T (protein)
chain: T1 sequence (whole entry) with A154T
As for B1, in data set [9], the Km stood at 90 µM and the turnover number (kcat) was found to be 0.01 s⁻¹. Also, in data set [10], the Michaelis constant (Km) is 300 µM and the kcat was found to be 0.2 s⁻¹.

B2: 2-dehydro-3-deoxy-6-phosphogalactonate aldolase (Escherichia coli (strain K12)), Q6BF16 V154A (protein)
chain: T1 sequence (whole entry)
For the molecule B2, the Km in data set [11] was found to be 300 µM; in [12], 400 µM. The figures for the turnover number (kcat) in data set [11] and in data set [12] were 0.007 s⁻¹ and 0.5 s⁻¹, respectively.
